Reference: PubChem BioAssay AID624324 (Broad Institute, 2012)
Calls of active or inactive are those of the source.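 The calls were made as follows: active = fitted AC50 at or under twice the sample's top valid tested dose, with viability loss; inconclusive = flat curve with 30 to 70% viability loss, or poor fit; inactive = the rest, including shifts toward viability gain.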

Tested on: A375 melanoma viability, CellTiter-Glo ATP luminescence, 24 h
Assay: cytotoxicity in MITF-independent A375 cells – cell-based, CellTiter-Glo luminescence, dry powder, set 3, counter-screen for MITF inhibitor project, dose response (AID 624324)
Method in brief: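 assay system = A375 melanoma cells, MITF-independent | quantity = 3000 A375 cells seeded per well | incubation = 24 h exposure at 37 °C, 5 min detection at RT | measured by = ATP luminescence, CellTiter-Glo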

| Structure (SMILES) | AC50 |
| --- | --- |
| O=C1C(NS(=O)(=O)c2ccc(Br)cc2)=C(N2CCSCC2)C(=O)c2ccccc21 | > 70 µM (inactive) |
| O=C1C(NS(=O)(=O)c2ccc(Br)cc2)=C(c2ccc(OC(F)(F)F)cc2)C(=O)c2ccccc21 | > 70 µM (inactive) |
| O=C(NC1=C(Cl)C(=O)c2ccccc2C1=O)c1ccccc1 | 29.9 µM |
| CCN1CCN(C2=C(NS(=O)(=O)c3ccc(Br)cc3)C(=O)c3ccccc3C2=O)CC1 | > 70 µM (inactive) |
| C=CCNC1=C(NC(=O)c2ccccc2)C(=O)c2ccccc2C1=O | > 70 µM (inactive) |
| NC1=CC(=O)c2ccccc2C1=O | > 70 µM (inactive) |
| C=CCNC1=C(Cl)C(=O)c2ccccc2C1=O | > 70 µM (inactive) |
| COC1=C(NS(=O)(=O)c2ccccc2)C(=O)c2ccccc2C1=O | > 70 µM (inactive) |
| CCN(CC)CCNC1=C(Nc2ccccc2)C(=O)c2ccccc2C1=O | > 70 µM (inactive) |
| C=CCNC1=C(N2CCOCC2)C(=O)c2ccccc2C1=O | 22.8 µM |
| CCN1CCN(C2=C(N(C)C(C)=O)C(=O)c3ccccc3C2=O)CC1 | 15.2 µM |
| Cc1ccc(C(=O)NC2=C(c3ccc(OC(F)(F)F)cc3)C(=O)c3ccccc3C2=O)o1 | 30.4 µM |
| O=C1C(NS(=O)(=O)c2ccc(Br)cc2)=C(N2CCCCC2)C(=O)c2ccccc21 | > 70 µM (inactive) |
| CC1CCN(CC(CS(=O)(=O)c2ccc([N+](=O)[O-])cc2)N2CCC(C)CC2)CC1 (stereo unspecified) | > 70 µM (inactive) |
| O=C(NC1=C(c2ccccc2)C(=O)c2ccccc2C1=O)c1ccc(Br)cc1 | 26.4 µM |
| CN1CCN(C2=C(NC(=O)c3ccccc3)C(=O)c3ccccc3C2=O)CC1 | 13.6 µM |
| COc1ccc(C2=C(NC(=O)c3ccc(Cl)cc3)C(=O)c3ccccc3C2=O)cc1 | 27.7 µM |
| O=C(NC1=C(c2ccc(OC(F)(F)F)cc2)C(=O)c2ccccc2C1=O)c1ccccc1F | 36.6 µM |
| O=C(NC1=C(c2ccc(OC(F)(F)F)cc2)C(=O)c2ccccc2C1=O)c1ccccc1 | 23.6 µM |
| COc1ccc(C(=O)NC2=C(c3ccccc3)C(=O)c3ccccc3C2=O)cc1 | 24.8 µM |
| COc1ccc(C2=C(NC(=O)c3ccccc3OC)C(=O)c3ccccc3C2=O)cc1 | 25.5 µM |
| O=C(CNc1cccc2ccccc12)N/N=C/c1ccc([N+](=O)[O-])o1 | > 70 µM (inactive) |
| COc1ccc(C2=C(NC(=O)c3cccc(OC)c3)C(=O)c3ccccc3C2=O)cc1 | 27.2 µM |

| Structure (SMILES) | AC50 |
| --- | --- |
| C[C@@H](NC1=C(Nc2ccccc2)C(=O)c2ccccc2C1=O)c1ccccc1 | > 70 µM (inactive) |
| CCN1CCN(C2=C(NC(=O)c3ccc(Br)cc3)C(=O)c3ccccc3C2=O)CC1 | 18.4 µM |
| C=CCNC1=C(NCCN(CC)CC)C(=O)c2ccccc2C1=O | 35.2 µM |
| O=C(NC1=C(N2CCOCC2)C(=O)c2ccccc2C1=O)c1ccccc1 | 26.9 µM |
| COc1ccc(C(=O)NC2=C(c3ccc(OC)cc3)C(=O)c3ccccc3C2=O)cc1 | 14.9 µM |
| CC(=O)NC1=C(c2cccc(Cl)c2)C(=O)c2ccccc2C1=O | 9.51 µM |
| CCN1CCN(C2=C(NC(=O)c3ccccc3)C(=O)c3ccccc3C2=O)CC1 | 25 µM |
| O=C1C(Nc2ccccc2)=C(N2CCOCC2)C(=O)c2ccccc21 | > 70 µM (inactive) |
| O=C1C(Nc2ccccc2)=C(N2CCSCC2)C(=O)c2ccccc21 | > 70 µM (inactive) |
| CCN1CCN(C2=C(NS(=O)(=O)c3ccc(Br)s3)C(=O)c3ccccc3C2=O)CC1 | > 70 µM (inactive) |
| C=CCNC1=C(N2CCCCC2)C(=O)c2ccccc2C1=O | 19.6 µM |
| C=CCNC1=C(N2CCN(CC)CC2)C(=O)c2ccccc2C1=O | 15.7 µM |
| COc1cccc(-c2cc(C(=O)NC3=C(Cl)C(=O)c4ccccc4C3=O)ccc2OC)c1 | > 70 µM (inactive) |
| C=CCNC1=C(N2CCSCC2)C(=O)c2ccccc2C1=O | 11.3 µM |
| CC(=O)N(C)C1=C(N2CCCCC2)C(=O)c2ccccc2C1=O | 29.1 µM |
| O=C(NC1=C(N2CCCCC2)C(=O)c2ccccc2C1=O)c1ccccc1 | > 70 µM (inactive) |
| CC(=O)NC1=C(c2ccccc2)C(=O)c2ccccc2C1=O | 12.1 µM |
| C=CCNC1=C(NCCCN(CC)CC)C(=O)c2ccccc2C1=O | 22 µM |
| C=CCNC1=C(NS(=O)(=O)c2ccc(Br)cc2)C(=O)c2ccccc2C1=O | > 70 µM (inactive) |
| CCN(CC)CCCNC1=C(N(C)C(C)=O)C(=O)c2ccccc2C1=O | 6.19 µM |
| O=C1C(NS(=O)(=O)c2ccc(Br)s2)=C(N2CCCCC2)C(=O)c2ccccc21 | > 70 µM (inactive) |
| O=C1C(Nc2ccccc2)=C(N2CCN(c3ccccc3)CC2)C(=O)c2ccccc21 | > 70 µM (inactive) |
| O=C1C=C(Nc2ccccc2)C(=O)c2ccccc21 | 13.9 µM |
